The record followed here is ChEMBL document CHEMBL1137848, “Discovery of isoxazolinone antibacterial agents. Nitrogen as a replacement for the stereogenic center found in oxazolidinone antibacterials” (2004).

Values after ≈ are worked out from the molar mass of the structure shown.

Common to all, as to type: functional
Experiment [1] has as its system Enterococcus faecalis. As to the kind of experiment: Minimum inhibitory concentration against Enterococcus faecalis (strain A20688) in absence of calf serum. Put shortly: (§1)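 Broth microdilution MIC per NCCLS method in Mueller-Hinton broth without serum. Final inoculum approximately 5·10⁵ CFU/well in microtiter plates, incubated 35 °C for 18 h in ambient air.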
Experiment [2] has as its system Staphylococcus aureus. As to the kind of experiment: Minimum inhibitory concentration against methicillin resistant Staphylococcus aureus (strain A27223) in presence of 50% calf serum. Put shortly:
(§2)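 Microbroth dilution MIC following the NCCLS method, with 50% calf serum added. Mueller-Hinton broth, inoculum approximately 5·10⁵ CFU/well, incubated at 35 °C for 18 h in ambient air.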

Experiment [3] has as its system Staphylococcus aureus. As to the kind of experiment: Minimum inhibitory concentration against Staphylococcus aureus (strain A15090) in absence of calf serum. Put shortly:
as §1

Experiment [4] deals with Staphylococcus aureus. In words: Minimum inhibitory concentration against Staphylococcus aureus (strain A15090) in presence of 50% calf serum. In outline: as §2
In experiment [5] the test system is Enterococcus faecalis. As to the kind of experiment: Minimum inhibitory concentration against Enterococcus faecalis (strain A20688) in presence of 50% calf serum. In outline: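 Broth microdilution MIC per NCCLS method in Mueller-Hinton broth supplemented with 50% calf serum. Final inoculum approximately 5·10⁵ CFU/well, incubated 35 °C for 18 h in ambient air.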

The subject of the next experiment is Haemophilus influenzae. As to the kind of experiment: Minimum inhibitory concentration against Haemophilus influenzae (strain A20191) in absence of calf serum. In outline:
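MIC by NCCLS microbroth dilution in Haemophilus test medium broth without serum. Inoculum approximately 5·10⁵ CFU/well in microtiter plates, incubated at 35 °C for 18 h in ambient air.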

Experiment [6] has as its system Staphylococcus aureus. In words: Minimum inhibitory concentration against methicillin resistant Staphylococcus aureus (strain A27223) in absence of calf serum. Put shortly:
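Microbroth dilution MIC following the NCCLS method, no serum added. Mueller-Hinton broth, inoculum approximately 5·10⁵ CFU/well, incubated at 35 °C for 18 h in ambient air.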

For `COc1cccc(-c2cn(CNC(C)=O)oc2=O)c1`, the MIC against Enterococcus faecalis [1] is 32 µg/mL (≈ 122 µM); in the experiment on Staphylococcus aureus [2], over 64 µg/mL; against Staphylococcus aureus [3], 32 µg/mL (≈ 122 µM); with Staphylococcus aureus [4], 64 µg/mL; in the experiment on Enterococcus faecalis [5], over 64 µg/mL; against Haemophilus influenzae, over 64 µg/mL. In the experiment on Staphylococcus aureus [6], this compound had an MIC of 16 µg/mL (≈ 61 µM).
Regarding `CC(=O)NCn1cc(-c2ccc3c(c2)OCO3)c(=O)o1`, the MIC with Enterococcus faecalis [1] was 1 µg/mL (≈ 3.62 µM); in the experiment on Staphylococcus aureus [2], 4 µg/mL; in the experiment on Staphylococcus aureus [3] it was 2 µg/mL (≈ 7.24 µM); in the experiment with Staphylococcus aureus [4], 4 µg/mL; in the experiment with Enterococcus faecalis [5], 8 µg/mL; with Haemophilus influenzae it was 16 µg/mL (≈ 57.9 µM). In the experiment on Staphylococcus aureus [6], this compound gave an MIC of 1 µg/mL (≈ 3.62 µM).
Regarding `CC(=O)NCn1cc(-c2cccc(Cl)c2)c(=O)o1`, the MIC in the experiment on Enterococcus faecalis [1] is 16 µg/mL (≈ 60 µM); with Staphylococcus aureus [2], 16 µg/mL; with Staphylococcus aureus [3] it was 8 µg/mL (≈ 30 µM); in the experiment on Staphylococcus aureus [4] it was over 64 µg/mL; with Enterococcus faecalis [5], over 64 µg/mL; against Haemophilus influenzae it was 32 µg/mL (≈ 120 µM). The same compound displayed an MIC in the experiment with Staphylococcus aureus [6] of 4 µg/mL (≈ 15 µM).
For the compound `CC(=O)NCn1cc(-c2cc(C(F)(F)F)cc(C(F)(F)F)c2)c(=O)o1`, the MIC in the experiment with Enterococcus faecalis [1] was over 128 µg/mL; against Staphylococcus aureus [3] it was over 128 µg/mL; against Haemophilus influenzae, over 64 µg/mL.
Consider `Oc1oncc1-c1ccc(-c2ccccc2)cc1`, for which the MIC is over 128 µg/mL against Enterococcus faecalis [1]; over 128 µg/mL in the experiment on Staphylococcus aureus [3]; over 64 µg/mL in the experiment on Staphylococcus aureus [4]; over 64 µg/mL in the experiment with Enterococcus faecalis [5]; over 64 µg/mL in the experiment on Haemophilus influenzae.
Take `CC(=O)NCn1cc(-c2cc(F)cc(F)c2)c(=O)o1`: the MIC was 32 µg/mL (≈ 119 µM) against Enterococcus faecalis [1], 8 µg/mL (≈ 29.8 µM) with Staphylococcus aureus [3], over 64 µg/mL in the experiment with Haemophilus influenzae and 8 µg/mL (≈ 29.8 µM) against Staphylococcus aureus [6].
Turning to `NC(=O)Cn1cc(-c2ccccc2)c(=O)o1`, the MIC is over 128 µg/mL against Enterococcus faecalis [1] and over 64 µg/mL in the experiment on Haemophilus influenzae.
As to `COc1ccc(-c2cn(CNC(C)=O)oc2=O)cc1`, the MIC with Enterococcus faecalis [1] came to 2 µg/mL (≈ 7.63 µM); in the experiment with Staphylococcus aureus [2], 4 µg/mL; against Staphylococcus aureus [3], 2 µg/mL (≈ 7.63 µM); with Staphylococcus aureus [4], 4 µg/mL; with Enterococcus faecalis [5] it was 8 µg/mL; in the experiment on Haemophilus influenzae it was 16 µg/mL (≈ 61 µM). Further, the MIC against Staphylococcus aureus [6] stood at 1 µg/mL (≈ 3.81 µM).
As to `CC(=O)NCn1cc(-c2ccc(-c3ccccc3)cc2)c(=O)o1`, the MIC against Enterococcus faecalis [1] is 4 µg/mL (≈ 13 µM); with Staphylococcus aureus [2] it was 64 µg/mL; in the experiment on Staphylococcus aureus [3], 4 µg/mL (≈ 13 µM); in the experiment with Staphylococcus aureus [4] it was over 64 µg/mL; in the experiment on Enterococcus faecalis [5], 64 µg/mL; in the experiment with Haemophilus influenzae, 16 µg/mL (≈ 51.9 µM). Moreover, in the experiment with Staphylococcus aureus [6], the MIC turned out to be 1 µg/mL (≈ 3.24 µM).
For `CSc1ccc(-c2cnoc2O)cc1`, the MIC is over 128 µg/mL against Enterococcus faecalis [1]; over 128 µg/mL in the experiment on Staphylococcus aureus [3]; over 64 µg/mL in the experiment on Staphylococcus aureus [4]; over 64 µg/mL in the experiment with Enterococcus faecalis [5]; over 64 µg/mL in the experiment on Haemophilus influenzae.
For `CSc1ccc(-c2cn(CNC(C)=O)oc2=O)cc1`, the MIC amounted to 1 µg/mL (≈ 3.59 µM) against Enterococcus faecalis [1]; 8 µg/mL in the experiment with Staphylococcus aureus [2]; 2 µg/mL (≈ 7.19 µM) in the experiment with Staphylococcus aureus [3]; 16 µg/mL in the experiment on Staphylococcus aureus [4]; 16 µg/mL with Enterococcus faecalis [5]; 8 µg/mL (≈ 28.7 µM) with Haemophilus influenzae. Besides, the MIC in the experiment with Staphylococcus aureus [6] is 1 µg/mL (≈ 3.59 µM).
Consider `COc1ccc(-c2cnoc2O)cc1`, for which the MIC is over 128 µg/mL in the experiment on Enterococcus faecalis [1]; over 128 µg/mL against Staphylococcus aureus [3]; over 64 µg/mL in the experiment with Staphylococcus aureus [4]; over 64 µg/mL in the experiment with Enterococcus faecalis [5]; over 64 µg/mL in the experiment with Haemophilus influenzae.
Turning to `CC(=O)NCn1cc(-c2ccc(F)c(F)c2)c(=O)o1`, the MIC in the experiment with Enterococcus faecalis [1] is over 128 µg/mL; with Staphylococcus aureus [3] it was 128 µg/mL (≈ 477 µM); with Staphylococcus aureus [4] it was over 64 µg/mL; in the experiment on Enterococcus faecalis [5], over 64 µg/mL; against Haemophilus influenzae, over 64 µg/mL; against Staphylococcus aureus [6], over 128 µg/mL.
Take `CC(=O)NCn1cc(-c2ccc(Cl)cc2)c(=O)o1`: the MIC was 8 µg/mL (≈ 30 µM) against Enterococcus faecalis [1], 8 µg/mL (≈ 30 µM) against Staphylococcus aureus [3], 32 µg/mL (≈ 120 µM) against Haemophilus influenzae and 4 µg/mL (≈ 15 µM) in the experiment on Staphylococcus aureus [6].
Take `CC(=O)NCn1cc(-c2ccccc2)c(=O)o1`: the MIC turned out to be 16 µg/mL (≈ 68.9 µM) in the experiment with Enterococcus faecalis [1]; 8 µg/mL in the experiment on Staphylococcus aureus [2]; 8 µg/mL (≈ 34.4 µM) in the experiment with Staphylococcus aureus [3]; 16 µg/mL in the experiment on Staphylococcus aureus [4]; 16 µg/mL in the experiment with Enterococcus faecalis [5]; 8 µg/mL (≈ 34.4 µM) in the experiment with Haemophilus influenzae. In addition, the MIC in the experiment on Staphylococcus aureus [6] turned out to be 4 µg/mL (≈ 17.2 µM).
Consider `CC(=O)NCn1cc(-c2cccc(F)c2)c(=O)o1`, for which the MIC in the experiment on Enterococcus faecalis [1] is 16 µg/mL (≈ 63.9 µM); with Staphylococcus aureus [3] it was 8 µg/mL (≈ 32 µM); in the experiment on Haemophilus influenzae, over 64 µg/mL; in the experiment on Staphylococcus aureus [6], 4 µg/mL (≈ 16 µM).
Take `CC(=O)NCn1cc(-c2ccc(F)cc2)c(=O)o1`: the MIC in the experiment on Enterococcus faecalis [1] is over 128 µg/mL; in the experiment with Staphylococcus aureus [3] it was over 128 µg/mL; with Staphylococcus aureus [4], over 64 µg/mL; with Enterococcus faecalis [5] it was over 64 µg/mL; in the experiment on Haemophilus influenzae, 32 µg/mL (≈ 128 µM).
As to `CC(=O)NCn1cc(-c2ccc(Br)cc2)c(=O)o1`, the MIC in the experiment on Enterococcus faecalis [1] was 8 µg/mL (≈ 25.7 µM); in the experiment on Staphylococcus aureus [3], 4 µg/mL (≈ 12.9 µM); in the experiment with Staphylococcus aureus [4], over 64 µg/mL; with Enterococcus faecalis [5], over 64 µg/mL; in the experiment with Haemophilus influenzae, 8 µg/mL (≈ 25.7 µM); against Staphylococcus aureus [6], 2 µg/mL (≈ 6.43 µM).
As for `CC(=O)NCn1cc(-c2cccc(C(F)(F)F)c2)c(=O)o1`, the MIC in the experiment with Enterococcus faecalis [1] is 64 µg/mL (≈ 213 µM); in the experiment with Staphylococcus aureus [2] it was 64 µg/mL; with Staphylococcus aureus [3] it was 32 µg/mL (≈ 107 µM); in the experiment with Staphylococcus aureus [4] it was 64 µg/mL; with Enterococcus faecalis [5] it was over 64 µg/mL; with Haemophilus influenzae, over 64 µg/mL. The MIC in the experiment with Staphylococcus aureus [6] was 16 µg/mL (≈ 53.3 µM).
On to `CC(=O)NCn1cc(-c2cccc(C)c2)c(=O)o1`, for which the MIC with Enterococcus faecalis [1] was 32 µg/mL (≈ 130 µM); against Staphylococcus aureus [3] it was 8 µg/mL (≈ 32.5 µM); in the experiment with Haemophilus influenzae, over 64 µg/mL; in the experiment with Staphylococcus aureus [6] it was 4 µg/mL (≈ 16.2 µM).
Consider `CC(=O)NCn1cc(-c2ccc(C(C)C)cc2)c(=O)o1`, for which the MIC in the experiment on Enterococcus faecalis [1] was 2 µg/mL (≈ 7.29 µM); with Staphylococcus aureus [3], 1 µg/mL (≈ 3.65 µM); with Staphylococcus aureus [4], 4 µg/mL; with Enterococcus faecalis [5], 8 µg/mL.
Take `Oc1oncc1-c1ccc2c(c1)OCO2`: the MIC in the experiment with Enterococcus faecalis [1] is over 128 µg/mL; in the experiment with Staphylococcus aureus [3] it was over 128 µg/mL; in the experiment on Staphylococcus aureus [4], over 64 µg/mL; with Enterococcus faecalis [5] it was over 64 µg/mL; in the experiment on Haemophilus influenzae, over 64 µg/mL.
Regarding `COc1cc(OC)cc(-c2cn(CNC(C)=O)oc2=O)c1`, the MIC in the experiment on Enterococcus faecalis [1] was over 128 µg/mL; against Staphylococcus aureus [3] it was over 128 µg/mL; against Haemophilus influenzae it was 64 µg/mL (≈ 219 µM).
As for `COc1ccc(-c2cn(CNC(C)=O)oc2=O)cc1OC`, the MIC with Enterococcus faecalis [1] was over 128 µg/mL; against Staphylococcus aureus [3], 128 µg/mL (≈ 438 µM); with Staphylococcus aureus [4], over 64 µg/mL; with Enterococcus faecalis [5] it was over 64 µg/mL; against Haemophilus influenzae it was over 64 µg/mL; against Staphylococcus aureus [6], 64 µg/mL (≈ 219 µM).
As for `CC(=O)NC[C@H]1CN(c2ccc(N3CCOCC3)c(F)c2)C(=O)O1` [LINEZOLID], the MIC amounted to 0.5 µg/mL (≈ 1.48 µM) in the experiment with Enterococcus faecalis [1]; 1 µg/mL with Staphylococcus aureus [2]; 1 µg/mL (≈ 2.96 µM) against Staphylococcus aureus [3]; 1 µg/mL in the experiment with Staphylococcus aureus [4]; 0.5 µg/mL with Enterococcus faecalis [5]; 8 µg/mL (≈ 23.7 µM) in the experiment with Haemophilus influenzae. In the experiment with Staphylococcus aureus [6], this compound yielded an MIC of 1 µg/mL (≈ 2.96 µM).
